# Assay results of several laboratories.
# Compare with care: the assays were run in different laboratories.
# Effect on: cell growth or viability
Compound,cell line,technique,time,IC50
Cc1cnc(NC2CCOCC2)nc1-n1cnc(C(=O)NC(CN)c2cc(F)cc(Cl)c2)c1 (stereo not drawn),KM-H2,MTS,,2.6 µM
CC1=CC(C)(C)N(Cc2ccccc2)c2ccc(O)cc21,Huh-7,MTT,72 h,16 µM
O=c1[nH]cc(S(=O)(=O)Nc2cccc(-c3nnc(-c4cccc(Cl)c4)o3)c2)c(=O)[nH]1,NCI-H292,MTT,24 h,3.81 µM
COc1cccc(Oc2ccccc2NC(=O)[C@H](C)NC(=O)c2cccc3ccccc23)c1,SK-N-AS,,,1.5 µM
COC(=O)CN=c1scc(-c2ccccc2)n1-c1ccccc1[N+](=O)[O-],PANC-03-27,MTT,72 h,25.5 µM
COc1cc2c(Oc3ccc(NC(=O)C4(C(=O)Nc5ccc(F)cc5)CC4)cc3F)ccnc2cc1OCCCN1CCOCC1,human Myoblast,,72 h,0.12 µM
O=C(CNC(=O)c1cccc2ccccc12)Nc1ccccc1Oc1cccc(O)c1,SK-N-AS,,,0.192 µM
[Cl-].[Cl-].[Ti+4].c1cc[cH-]c1.c1cc[cH-]c1,HEK-293T,XTT,24 h,> 200 µM
Cc1ccncc1-c1ccc2oc(C(=O)c3cc(O)c(O)c(O)c3)cc2c1,HEK-293T,ATP luminescence,72 h,0.79 µg/mL
CC(C)C[C@H](NC(=O)[C@H](Cc1ccccc1)NC(=O)c1cnccn1)B(O)O,NCI-H292,ATP luminescence,,0.0093 µM
COc1cc([C@@H]2c3cc4c(cc3[C@@H](O[C@@H]3O[C@@H]5CO[C@@H](C)O[C@H]5[C@H](O)[C@H]3O)[C@H]3COC(=O)[C@H]23)OCO4)cc(OC)c1O,CCD-18Co,MTS,48 h,43.7 µM
COc1cc(Nc2nccc(-c3cnn4nc(OC)ccc34)n2)cc(C(F)(F)F)c1,NCI-H2009,ATP luminescence,,0.71 µM
C=CCNC1=C2C[C@@H](C)C[C@H](OC)[C@H](O)[C@@H](C)/C=C(\C)[C@H](OC(N)=O)[C@@H](OC)/C=C\C=C(/C)C(=O)NC(=CC1=O)C2=O,A-431,MTT,,0.067 µM
O=CC[C@@H](O)[C@H](O)[C@H](O)CO,A-431,MTT,3 h,> 6000 µM
O=C(CNC(=O)c1cccc2ccccc12)Nc1ccccc1Oc1ccccc1,SK-N-AS,,,0.107 µM
CCCCNS(=O)(=O)c1ccc(-c2ccc3oc(C(=O)c4cc(O)c(O)c(O)c4)cc3c2)cc1,HEK-293T,ATP luminescence,24 h,15 µg/mL
COC(=O)CN=c1scc(-c2ccccc2)n1-c1ccc(C)cc1,PANC-03-27,MTT,72 h,10.8 µM
O=C(O)c1ccc(NC(=O)c2cc3cc(Cl)ccc3[nH]2)cc1,SK-N-BE(2)-C,MTT,,21 µM
COc1cccc(Oc2ccccc2NC(=O)CNC(=O)c2cccc3ccccc23)c1,SK-N-BE(2)-C,,,0.236 µM
COC(=O)CN=c1scc(-c2ccccc2)n1-c1ccccc1,PANC-03-27,MTT,72 h,72.2 µM
CC(=O)c1ccc(-c2ccc3oc(C(=O)c4cc(O)c(O)c(O)c4)cc3c2)cc1,HEK-293T,ATP luminescence,72 h,1.3 µg/mL
COc1cc(N2CCC(N3CCN(C)CC3)CC2)ccc1Nc1ncc(Cl)c(Nc2ccccc2S(=O)(=O)C(C)C)n1,human Myoblast,,72 h,0.45 µM
COc1ccc(C[C]2([Ti+2][C]3(Cc4ccc(OC)cc4)C=CC=C3)C=CC=C2)cc1.[Cl-].[Cl-],HEK-293T,XTT,24 h,> 200 µM
CC[C@@H](C)[C@H](N)C(=O)N1Cc2ccccc2C1,TF-1,ATP luminescence,48 h,> 60 µM
O=C(NCc1ccc(CO)cc1)c1c[nH]c2ccc(Cl)cc12,SK-N-BE(2)-C,MTT,,17 µM
COc1cc2nccc(Oc3ccc(NC(=O)C4(C(=O)Nc5ccc(F)cc5)CC4)cc3)c2cc1OC,human Myoblast,,72 h,0.14 µM
O=C(c1cc(O)c(O)c(O)c1)c1cc2ccccc2o1,HEK-293T,ATP luminescence,24 h,1.3 µg/mL
Cc1cc(NC(=O)c2cccc3cc(-c4cccc5[nH]nc(N)c45)ccc23)ccc1F,D283,CCK-8,72 h,> 20 µM
COC(=O)CN=c1scc(-c2ccccc2)n1-c1ccccc1OC,PANC-03-27,MTT,72 h,13.5 µM
C=CC(=O)Nc1cc(Nc2nccc(-c3cn(C)c4ccccc34)n2)c(OC)cc1N(C)CCN(C)C,A-431,ATP luminescence,72 h,0.249 µM
